The source made the active and inactive calls. The calls are words filed in the database; no cut-off is given here.
What was measured:
[1] = molecular target: Small conductance calcium-activated potassium channel protein 3 (Rattus norvegicus) (UniProt P70605); assay: Inhibition of recombinant rat SK3 expressed in HEK293T cells assessed as reduction in channel current at 10 uM and holding potential at 0 mV by whole cell patch clamp method relative to control; type: cell-based
[2] = Fluorescence property of compound in egg-PC based liposomes assessed as liposomal integration at 0.2 uM added before liposome formation by fluorescence spectra analysis; type: physicochemical; conditions: artificial membrane
In short: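 Pre-insertion: methanol stock (50 mM) added to egg-PC lipids before solvent evaporation, then liposomes formed; final compound 0.2 at lipid 8 or 40 (lipid/compound ratios 40 or 200).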

MDA-MB-435 [3] = assay: Cytotoxicity against human MDA-MB-435 cells at 1 uM incubated for 48 hrs by MTT assay; type: cell-based; conditions: mda-mb-435, 48 h
[4] = Fluorescence property of compound in preformed egg-PC based liposomes assessed as liposomal integration at 0.2 uM by fluorescence spectra analysis; type: physicochemical; conditions: artificial membrane
In short: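 Post-insertion: compound from methanol stock (50 mM) added to preformed, sonicated egg-PC liposomes; final compound 0.2 at lipid 8 or 40 (lipid/compound ratios 40 or 200).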

[5] = molecular target: Small conductance calcium-activated potassium channel protein 3 (Homo sapiens) (UniProt Q9UGI6); assay: Inhibition of SK3 (unknown origin) assessed as reduction in SK3 expression in presence of proteinase K
In short: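 Cell-surface expression by proteinase K cleavage: cells incubated with or without […] proteinase K at 37 °C for 30 min, quenched with ice-cold PBS with 6 mM PMSF and 25 mM EDTA; western blot, full-length SK3 75 kDa, surface-cleaved band 55 kDa.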

MDA-MB-435 [6] = assay: Inhibition of cell migration in human MDA-MB-435 cells expressing SK3 channel at 0.3 uM measured after 24 hrs; type: functional
In short: (§1)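 Transwell migration through […] pore inserts in 24-well plates, using MDA-MB-435s expressing endogenous SK3 (SK3+) or not (SK3-); DMSO stock 10 mM. Results relative to control, mean ± S.E.M.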

[7] = molecular target: Small conductance calcium-activated potassium channel protein 3 (Rattus norvegicus) (UniProt P70605); assay: Inhibition of recombinant rat SK3 expressed in HEK293 cells assessed as reduction in channel current at 10 uM and holding potential at 0 mV by whole cell patch clamp method relative to control; type: cell-based
[8] = Drug uptake in human MDA-MB-231 cells at 1 uM after 2 hrs by fluorescence imaging analysis; type: ADME, cell-based; conditions: mda-mb-231, 2 h
In short: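 Breast cancer cells seeded at 100.000 per 35 mm dish in serum-supplemented DMEM, treated 24 h after seeding; medium swapped to serum-free DMEM before adding compound. Wide-field microscope, 20× oil objective, excitation 340 nm, excimer emission imaged 468–552 nm; same field imaged every 15 min from 60 to 165 min after addition.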

MDA-MB-435 [9] = assay: Inhibition of cell migration in human MDA-MB-435 cells expressing SK3 channel at 1 uM measured after 24 hrs; type: functional; in short: as §1
[10] = Drug uptake in plasma membrane of human MDA-MB-231 cells at 1 uM measured after 45 mins by fluorescence imaging analysis; type: ADME, cell membranes, Cell membrane; conditions: mda-mb-231, 0.75 h
MDA-MB-435 [11] = assay: Inhibition of cell migration in human MDA-MB-435 cells at 1 uM measured after 24 hrs; type: functional, cell-based; in short: as §1

Sequence of Small conductance calcium-activated potassium channel protein 3 (Rattus norvegicus) (P70605 whole entry): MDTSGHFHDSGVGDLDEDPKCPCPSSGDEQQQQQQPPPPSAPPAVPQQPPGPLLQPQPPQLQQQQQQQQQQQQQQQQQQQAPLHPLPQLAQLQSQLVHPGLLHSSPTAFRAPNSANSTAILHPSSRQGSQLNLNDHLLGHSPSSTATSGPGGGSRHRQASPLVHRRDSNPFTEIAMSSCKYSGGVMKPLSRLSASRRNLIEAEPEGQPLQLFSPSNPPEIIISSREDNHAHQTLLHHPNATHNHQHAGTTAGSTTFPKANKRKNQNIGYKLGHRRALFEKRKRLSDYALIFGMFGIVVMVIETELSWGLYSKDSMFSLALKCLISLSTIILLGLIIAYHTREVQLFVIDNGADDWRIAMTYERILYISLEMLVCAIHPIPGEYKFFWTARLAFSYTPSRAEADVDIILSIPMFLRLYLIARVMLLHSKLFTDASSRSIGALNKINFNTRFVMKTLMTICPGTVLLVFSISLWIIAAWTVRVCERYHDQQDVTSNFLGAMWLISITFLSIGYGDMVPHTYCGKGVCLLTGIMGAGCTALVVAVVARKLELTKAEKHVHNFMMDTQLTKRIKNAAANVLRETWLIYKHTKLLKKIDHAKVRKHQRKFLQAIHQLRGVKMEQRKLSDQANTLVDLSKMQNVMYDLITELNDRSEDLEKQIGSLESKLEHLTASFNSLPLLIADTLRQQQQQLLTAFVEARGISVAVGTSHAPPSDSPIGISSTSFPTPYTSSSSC
Sequence of Small conductance calcium-activated potassium channel protein 3 (Homo sapiens) (Q9UGI6 whole entry): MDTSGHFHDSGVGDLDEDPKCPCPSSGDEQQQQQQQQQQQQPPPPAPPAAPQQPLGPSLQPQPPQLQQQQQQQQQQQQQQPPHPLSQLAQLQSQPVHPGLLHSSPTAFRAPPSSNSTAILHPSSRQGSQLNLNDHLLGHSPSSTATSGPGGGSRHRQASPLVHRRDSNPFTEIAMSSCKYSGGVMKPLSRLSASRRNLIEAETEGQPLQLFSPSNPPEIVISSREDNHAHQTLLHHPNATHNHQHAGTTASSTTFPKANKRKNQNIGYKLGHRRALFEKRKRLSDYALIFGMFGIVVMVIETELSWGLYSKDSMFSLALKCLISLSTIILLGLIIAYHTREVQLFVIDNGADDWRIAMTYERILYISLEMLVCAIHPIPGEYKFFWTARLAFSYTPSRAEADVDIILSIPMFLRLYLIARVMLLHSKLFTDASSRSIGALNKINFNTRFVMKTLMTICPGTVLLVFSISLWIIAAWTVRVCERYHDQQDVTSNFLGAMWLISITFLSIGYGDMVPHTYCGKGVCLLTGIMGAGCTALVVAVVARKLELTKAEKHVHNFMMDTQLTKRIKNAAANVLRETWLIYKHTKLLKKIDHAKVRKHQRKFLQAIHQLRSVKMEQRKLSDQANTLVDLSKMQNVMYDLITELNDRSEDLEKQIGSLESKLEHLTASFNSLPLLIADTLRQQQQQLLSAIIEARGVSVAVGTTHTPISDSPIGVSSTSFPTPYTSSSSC

inhibition [1] | Activity [2] | Activity [4] | inhibition [5] | inhibition [7] [%] | Drug uptake [8] | Drug uptake [10] | Compound | Activity (MDA-MB-435 [3]) | inhibition at 0.3 µM (MDA-MB-435 [6]) [%] | inhibition at 1 µM (MDA-MB-435 [9]) [%] | inhibition (MDA-MB-435 [6]) | inhibition (MDA-MB-435 [11])
inactive | Active | Active | – | – | – | – | COC(COCCCCCCCCCCCCCCCCc1ccc2ccc3cccc4ccc1c2c34)CO[C@@H]1O[C@H](CO)[C@@H](O[C@@H]2O[C@H](CO)[C@H](O)[C@H](O)[C@H]2O)[C@H](O)[C@H]1O (mixture of isomers) | Non-Toxic | – | – | – | –
– | – | – | inactive | 73 | – | – | CCCCCCCCCCCCCCCCOCC(CO[C@@H]1O[C@H](CO)[C@@H](O[C@@H]2O[C@H](CO)[C@H](O)[C@H](O)[C@H]2O)[C@H](O)[C@H]1O)OC (stereo not given in full) | – | 50 | – | – | –
inactive | Not Active | Not Active | – | – | – | – | COC(COCCCCc1ccc2ccc3cccc4ccc1c2c34)CO[C@@H]1O[C@H](CO)[C@@H](O[C@@H]2O[C@H](CO)[C@H](O)[C@H](O)[C@H]2O)[C@H](O)[C@H]1O (mixture of isomers) | Non-Toxic | – | – | – | –
– | Active | Active | inactive | – | Active | Active | COC(COCCCCCCCCCCCc1ccc2ccc3cccc4ccc1c2c34)CO[C@@H]1O[C@H](CO)[C@@H](O[C@@H]2O[C@H](CO)[C@H](O)[C@H](O)[C@H]2O)[C@H](O)[C@H]1O (mixture of isomers) | Non-Toxic | – | -32.5 | inactive | inactive
